Test results taken from ChEMBL document CHEMBL2169868, “Flavone-based novel antidiabetic and antidyslipidemic agents” (J Med Chem, 2012).

Key:
Syrian golden hamster [1] = assay: Antidyslipidemic activity in high fructose and high-fat diet fed dyslipidemic Syrian golden hamster model assessed as reduction in cholesterol level at 100 mg/kg/day, po for 7 days; type: functional, Mesocricetus auratus; set-up: scale not given: the % may be the effect or the level left
Summary of the method: (§1)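 Syrian golden hamsters fed high-fructose high-fat diet; oral dosing in 1% gum acacia at 10, 30, 100 mg/kg (or 25 mg/kg) for 7 days, sham control given vehicle; plasma TG, cholesterol, LDL-C, HDL-C, glycerol and NEFA (kits), lipoprotein lipase activity and body weight; % change versus HFD control, six hamsters per group.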

Syrian golden hamster [2] = assay: Antidyslipidemic activity in high fructose and high-fat diet fed dyslipidemic Syrian golden hamster model assessed as reduction in LDL-cholesterol level at 10 mg/kg/day, po for 7 day, po; type: functional, Mesocricetus auratus; set-up: scale not given: the % may be the effect or the level left; summary of the method: as §1
[3] = Elimination half life in Sprague-Dawley rat at 25 mg/kg, po by LC-MS/MS method; type: ADME, organism-based; set-up: dose 25 mg/kg, route oral; details: in vivo, read-out: beta t1/2 (converted)
Summary of the method: (§2)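 Male Sprague−Dawley rats given a single 25 mg/kg oral dose (aqueous 0.5% methyl cellulose suspension for one compound). Blood drawn from 0.08 to 48 h. LC-MS/MS, linear range 0.78−400 ng/mL.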

Syrian golden hamster [4] = assay: Antidyslipidemic activity in high fructose and high-fat diet fed dyslipidemic Syrian golden hamster model assessed as increase in HDL-cholesterol level at 100 mg/kg/day, po for 7 days; type: functional, Mesocricetus auratus; summary of the method: as §1
[5] = Plasma clearance in Sprague-Dawley rat at 25 mg/kg, po by LC-MS/MS method; type: ADME, organism-based; set-up: dose 25 mg/kg, route oral; summary of the method: as §2
Syrian golden hamster [6] = assay: Antidyslipidemic activity in high fructose and high-fat diet fed dyslipidemic Syrian golden hamster model assessed as reduction in LDL-cholesterol level at 100 mg/kg/day, po for 7 days; type: functional, Mesocricetus auratus; set-up: scale not given: the % may be the effect or the level left; summary of the method: as §1
Syrian golden hamster [7] = assay: Antidyslipidemic activity in high fructose and high-fat diet fed dyslipidemic Syrian golden hamster model assessed as increase in lipoprotein lipase level at 100 mg/kg/day, po for 7 days; type: functional, Mesocricetus auratus; summary of the method: as §1
Mus musculus [8] = assay: Antidiabetic activity in diabetic C57BL/KsJ db/db mouse model assessed as improvement in glucose tolerance in hyperglycemia at 10 mg/kg, po measured 2 hrs post dose; type: functional
[9] = Volume of distribution in Sprague-Dawley rat at 2.5 mg/kg, iv by LC-MS/MS method; type: ADME, organism-based; set-up: dose 2.5 mg/kg, route intravenous; details: in vivo
Summary of the method: (§3)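 Male Sprague−Dawley rats given a single 2.5 mg/kg iv dose; one formulation was DMF/PG/water (2:4:4), 0.2 μ filtered. Blood drawn from 0.08 to 48 h. Plasma assayed by LC-MS/MS with linear range 0.78−400 ng/mL.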

Syrian golden hamster [10] = assay: Antidyslipidemic activity in high fructose and high-fat diet fed dyslipidemic Syrian golden hamster model assessed as reduction in NEFA level at 100 mg/kg/day, po for 7 days; type: functional, Mesocricetus auratus; set-up: scale not given: the % may be the effect or the level left; summary of the method: as §1
Syrian golden hamster [11] = assay: Antidyslipidemic activity in high fructose and high-fat diet fed dyslipidemic Syrian golden hamster model assessed as reduction in cholesterol level at 10 mg/kg/day, po for 7 day, po; type: functional, Mesocricetus auratus; set-up: scale not given: the % may be the effect or the level left; summary of the method: as §1
Mus musculus [12] = assay: Antidiabetic activity in diabetic C57BL/KsJ db/db mouse model assessed as improvement in glucose tolerance in hyperglycemia at 3 mg/kg, po measured 2 hrs post dose; type: functional
[13] = Elimination half life in Sprague-Dawley rat at 2.5 mg/kg, iv by LC-MS/MS method; type: ADME, organism-based; set-up: dose 2.5 mg/kg, route intravenous; details: in vivo, read-out: beta t1/2 (converted); summary of the method: as §3
Mus musculus [14] = assay: Antidyslipidemic activity in diabetic C57BL/KsJ db/db mouse model assessed as reduction in plasma cholesterol level at 25 mg/kg, po qd for 10 days; type: functional; set-up: scale not given: the % may be the effect or the level left
Summary of the method: (§4)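 db/db mice (blood glucose 200−350, TG 170−250, cholesterol 170−250, HDL-C 32−40 mg/dL) dosed orally at 25 mg/kg daily for 10 days; retro-orbital blood taken on day 11 for plasma TG, cholesterol and HDL-C (and HDL-C/CHOL ratio); mean % change versus vehicle control, 5 mice per group; Student t test.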

Rattus norvegicus [15] = assay: Volume of distribution in Sprague-Dawley rat at 25 mg/kg, po by LC-MS/MS method; type: ADME, organism-based; set-up: dose 25 mg/kg, route oral; details: in vivo; summary of the method: as §2
Mus musculus [16] = assay: Antidiabetic activity in diabetic C57BL/KsJ db/db mouse model assessed as reduction in postprandial glucose level in hyperglycemia at 1 mg/kg, po measured 2 hrs post dose; type: functional; set-up: scale not given: the % may be the effect or the level left
Summary of the method: (§5)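 db/db mice (C57BL/KsJ, 12−18 weeks, 40−50 g; selected by glucose 200−350 mg/dL) dosed orally daily for 10 consecutive days at 1, 3, 10, 25 or 50 mg/kg; postprandial blood glucose profile recorded on day 6 with food access interrupted; mean % change versus vehicle in 5 animals per group; Student t test.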

Mus musculus [17] = assay: Antidiabetic activity in diabetic C57BL/KsJ db/db mouse model assessed as reduction in postprandial glucose level in hyperglycemia at 3 mg/kg, po measured 2 hrs post dose; type: functional; set-up: scale not given: the % may be the effect or the level left; summary of the method: as §5
Mus musculus [18] = assay: Antihyperglycemic activity in diabetic C57BL/KsJ db/db mouse model assessed as reduction in plasma insulin level in hyperglycemia at 25 mg/kg, po qd for 10 days; type: functional; set-up: scale not given: the % may be the effect or the level left
Summary of the method: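 db/db mice dosed orally every day for 10 days. On day 11, retro-orbital blood was drawn and plasma insulin measured. Mean % change versus vehicle-treated control, 5 mice per group; Student t test.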

Syrian golden hamster [19] = assay: Reduction in body weight in high fructose and high-fat diet fed dyslipidemic Syrian golden hamster model at 10 mg/kg/day, po for 7 days; type: functional, Mesocricetus auratus; set-up: scale not given: the % may be the effect or the level left
Summary of the method: (§6)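 HFD-fed Syrian golden hamsters, six per group, fed a high-fructose diet. Oral dosing in 1% gum acacia for 7 days. Sham group received vehicle. Plasma TG was measured and body weight tracked. Results given as % change versus HFD control.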

Syrian golden hamster [20] = assay: Antidyslipidemic activity in high fructose and high-fat diet fed dyslipidemic Syrian golden hamster model assessed as increase in HDL-cholesterol level at 30 mg/kg/day, po for 7 day, po; type: functional, Mesocricetus auratus; summary of the method: as §1
[21] = Plasma clearance in Sprague-Dawley rat at 2.5 mg/kg, iv by LC-MS/MS method; type: ADME, organism-based; set-up: dose 2.5 mg/kg, route intravenous; summary of the method: as §3
Rattus norvegicus [22] = assay: AUC in Sprague-Dawley rat at 2.5 mg/kg, iv by LC-MS/MS method; details: in vivo
Mus musculus [23] = assay: Antidiabetic activity in diabetic C57BL/KsJ db/db mouse model assessed as improvement in glucose tolerance in hyperglycemia at 25 mg/kg, po measured 2 hrs post dose; type: functional
[24] = Oral bioavailability in Sprague-Dawley rat at 25 mg/kg by LC-MS/MS method; type: ADME, organism-based; details: in vivo; summary of the method: as §2
Syrian golden hamster [25] = assay: Antidyslipidemic activity in high fructose and high-fat diet fed dyslipidemic Syrian golden hamster model assessed as reduction in triglyceride level at 25 mg/kg/day for 7 days; type: functional, Mesocricetus auratus; set-up: scale not given: the % may be the effect or the level left; summary of the method: as §6
Mus musculus [26] = assay: Antidyslipidemic activity in diabetic C57BL/KsJ db/db mouse model assessed as reduction in plasma triglyceride level at 25 mg/kg, po qd for 10 days; type: functional; set-up: scale not given: the % may be the effect or the level left; summary of the method: as §4
Syrian golden hamster [27] = assay: Antidyslipidemic activity in high fructose and high-fat diet fed dyslipidemic Syrian golden hamster model assessed as reduction in cholesterol level at 10 to 100 mg/kg/day for 7 days; type: functional, organism-based; details: Mesocricetus auratus; summary of the method: as §1
Mus musculus [28] = assay: Antidiabetic activity in diabetic C57BL/KsJ db/db mouse model assessed as improvement in glucose tolerance in hyperglycemia at 100 mg/kg, po measured 2 hrs post dose; type: functional
Syrian golden hamster [29] = assay: Antidyslipidemic activity in high fructose and high-fat diet fed dyslipidemic Syrian golden hamster model assessed as reduction in NEFA level at 30 mg/kg/day, po for 7 day, po; type: functional, Mesocricetus auratus; set-up: scale not given: the % may be the effect or the level left; summary of the method: as §1

Compound: CC(C)(C)NC[C@H](O)COc1ccc2c(=O)cc(-c3cc(OCc4ccccc4)cc(OCc4ccccc4)c3)oc2c1
- Activity (Syrian golden hamster [1]): 50.7%
- Activity (Syrian golden hamster [2]): 21.1%
- half-life [3]: 19.8 h
- Activity (Syrian golden hamster [4]): 27.9%
- CL/F [5]: 62.5 mL/min/kg
- Activity (Syrian golden hamster [6]): 68.4%
- Activity (Syrian golden hamster [7]): 69.7%
- Activity (Mus musculus [8]): 39.9%
- Vd [9]: 50.3 L/kg
- Activity (Syrian golden hamster [10]): 59.1%
- Activity (Syrian golden hamster [11]): 13.8%
- Activity (Mus musculus [12]): 35.1%
- half-life [13]: 10.1 h
- Activity (Mus musculus [14]): 30.7%
- Vd (Rattus norvegicus [15]): 107.41 L/kg
- Activity (Mus musculus [16]): 14.8%
- Activity (Mus musculus [17]): 22.1%
- Activity (Mus musculus [18]): 53.4%
- Activity (Syrian golden hamster [19]): 7.38%
- Activity (Syrian golden hamster [20]): 21%
- clearance [21]: 62 mL/min/kg
- AUC (Rattus norvegicus [22]): 666 ng·h/mL
- Activity (Mus musculus [23]): 44.6%
- bioavailability [24]: 27%
- Activity (Syrian golden hamster [25]): 34.7%
- Activity (Mus musculus [26]): 27.4%
- Activity (Syrian golden hamster [27]): Dose-dependent effect
- Activity (Mus musculus [28]): 59.4%
- Activity (Syrian golden hamster [29]): 26.3%
